Measured values: ChEMBL document CHEMBL1139690, “Comparison between two classes of selective EP(3) antagonists and their biological activities” (Bioorg Med Chem Lett, 2006)

Assays:
[1] = molecular target: T1, Prostaglandin E2 receptor EP1 subtype (Homo sapiens, UniProt P34995); experiment: Binding affinity to EP1 receptor
T1 sequence (P34995 whole entry): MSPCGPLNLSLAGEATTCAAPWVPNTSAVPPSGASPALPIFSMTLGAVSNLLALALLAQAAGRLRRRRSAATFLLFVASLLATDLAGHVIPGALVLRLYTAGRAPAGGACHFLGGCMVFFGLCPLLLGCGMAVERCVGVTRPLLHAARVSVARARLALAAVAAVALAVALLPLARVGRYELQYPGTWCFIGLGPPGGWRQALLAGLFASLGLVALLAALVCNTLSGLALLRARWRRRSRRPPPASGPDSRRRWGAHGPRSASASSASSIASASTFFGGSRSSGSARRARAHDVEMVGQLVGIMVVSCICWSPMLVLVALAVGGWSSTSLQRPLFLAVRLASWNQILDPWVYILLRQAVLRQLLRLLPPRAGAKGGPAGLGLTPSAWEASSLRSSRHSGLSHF

[2] = molecular target: Prostaglandin E2 receptor EP2 subtype (Homo sapiens, UniProt P43116); experiment: Binding affinity to EP2 receptor
Prostaglandin E2 receptor EP2 subtype, sequence (P43116 whole entry): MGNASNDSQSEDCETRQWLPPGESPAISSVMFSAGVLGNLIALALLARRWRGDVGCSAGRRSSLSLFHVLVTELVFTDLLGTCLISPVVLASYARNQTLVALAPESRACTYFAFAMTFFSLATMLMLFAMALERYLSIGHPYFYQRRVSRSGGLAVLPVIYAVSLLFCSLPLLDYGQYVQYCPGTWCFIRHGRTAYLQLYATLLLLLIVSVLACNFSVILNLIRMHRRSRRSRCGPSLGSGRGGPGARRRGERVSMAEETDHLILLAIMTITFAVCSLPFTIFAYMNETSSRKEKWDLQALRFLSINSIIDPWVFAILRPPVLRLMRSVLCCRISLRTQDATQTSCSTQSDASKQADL

[3] = molecular target: T2, Prostaglandin E2 receptor EP3 subtype (Homo sapiens, UniProt P43115); experiment: Binding affinity to EP3 receptor
T2 sequence (P43115 whole entry): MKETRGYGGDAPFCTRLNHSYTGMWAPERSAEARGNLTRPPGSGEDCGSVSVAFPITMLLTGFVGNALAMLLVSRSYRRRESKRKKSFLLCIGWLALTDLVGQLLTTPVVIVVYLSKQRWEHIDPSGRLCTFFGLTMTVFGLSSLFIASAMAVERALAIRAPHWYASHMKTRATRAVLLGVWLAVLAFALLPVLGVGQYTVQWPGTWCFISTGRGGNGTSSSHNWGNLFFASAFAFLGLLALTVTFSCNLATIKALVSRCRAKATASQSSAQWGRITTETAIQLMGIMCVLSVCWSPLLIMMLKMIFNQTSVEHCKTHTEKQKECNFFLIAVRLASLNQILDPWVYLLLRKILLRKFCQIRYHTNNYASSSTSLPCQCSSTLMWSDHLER

[4] = molecular target: Prostaglandin E2 receptor EP4 subtype (Homo sapiens, UniProt P35408); experiment: Binding affinity to EP4 receptor
Prostaglandin E2 receptor EP4 subtype, sequence (P35408 whole entry): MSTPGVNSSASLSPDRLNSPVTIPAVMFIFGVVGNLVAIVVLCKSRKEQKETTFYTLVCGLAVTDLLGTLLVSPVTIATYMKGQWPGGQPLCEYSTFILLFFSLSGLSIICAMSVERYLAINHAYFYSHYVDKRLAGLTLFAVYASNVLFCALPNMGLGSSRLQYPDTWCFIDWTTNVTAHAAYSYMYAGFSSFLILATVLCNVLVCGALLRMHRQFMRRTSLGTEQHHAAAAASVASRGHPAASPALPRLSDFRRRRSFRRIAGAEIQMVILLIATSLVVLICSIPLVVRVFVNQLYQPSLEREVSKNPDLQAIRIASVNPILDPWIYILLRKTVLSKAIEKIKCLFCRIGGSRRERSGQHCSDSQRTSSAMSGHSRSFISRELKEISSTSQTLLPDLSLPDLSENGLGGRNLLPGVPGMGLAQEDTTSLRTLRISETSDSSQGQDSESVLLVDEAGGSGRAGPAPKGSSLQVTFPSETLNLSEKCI

[5] = molecular target: T3, Prostaglandin E2 receptor EP3 subtype (Homo sapiens) (UniProt P43115); experiment: Antagonistic activity at EP3 receptor assessed as inhibition of cAMP production in HEK EBNA cells; assay type: functional, cell-based; conditions: HEK293-EBNA, filed as antagonist
T3 sequence (whole entry): T2 sequence (P43115 whole entry)

[6] = Bioavailability in Sprague-Dawley rat at 10 mg/kg, po and 5 mg/kg, iv; assay type: ADME, organism-based; conditions: in vivo
[7] = Clearance in Sprague-Dawley rat at 10 mg/kg, po and 5 mg/kg, iv; assay type: ADME, organism-based; conditions: in vivo
[8] = Half life in Sprague-Dawley rat at 10 mg/kg, po and 5 mg/kg, iv; assay type: ADME, organism-based; conditions: in vivo
[9] = Cmax in Sprague-Dawley rat at 10 mg/kg, po and 5 mg/kg, iv after 30 mins; assay type: ADME, organism-based; conditions: in vivo
[10] = tested on: Rattus norvegicus; experiment: Antiinflammatory activity against carrageenan-induced paw edema in po dosed rat; assay type: functional
[11] = tested on: Rattus norvegicus; experiment: Effect on carrageenan-induced paw hyperalgesia in po dosed rat; assay type: functional
[12] = tested on: Rattus norvegicus; experiment: Concentration in carrageenan-induced hyperalgesic rat at 10 mg/kg, po, 1 hr postdose; assay type: functional
In short: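 Young 100 g rats from the hyperalgesia model given 10 mg/kg po in 0.5% methocel as sodium salts; plasma concentration measured 1 h post-dosing, at the time hyperalgesia was assessed.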

[13] = molecular target: Prostacyclin receptor (Homo sapiens, UniProt P43119); experiment: Binding affinity to IP receptor
Prostacyclin receptor, sequence (P43119 whole entry): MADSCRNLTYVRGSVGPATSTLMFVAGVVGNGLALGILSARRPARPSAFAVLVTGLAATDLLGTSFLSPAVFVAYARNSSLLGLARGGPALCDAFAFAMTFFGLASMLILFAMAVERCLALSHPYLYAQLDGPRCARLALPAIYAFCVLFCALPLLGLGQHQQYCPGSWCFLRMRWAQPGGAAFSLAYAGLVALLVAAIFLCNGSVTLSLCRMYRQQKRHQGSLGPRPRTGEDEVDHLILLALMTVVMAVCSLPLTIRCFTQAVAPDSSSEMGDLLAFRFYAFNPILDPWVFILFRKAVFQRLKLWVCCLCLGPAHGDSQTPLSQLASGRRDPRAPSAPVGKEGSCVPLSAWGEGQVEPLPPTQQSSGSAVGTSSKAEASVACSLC

[14] = molecular target: T4, Thromboxane A2 receptor (Homo sapiens, UniProt P21731); experiment: Binding affinity to TP receptor
T4 sequence (P21731 whole entry): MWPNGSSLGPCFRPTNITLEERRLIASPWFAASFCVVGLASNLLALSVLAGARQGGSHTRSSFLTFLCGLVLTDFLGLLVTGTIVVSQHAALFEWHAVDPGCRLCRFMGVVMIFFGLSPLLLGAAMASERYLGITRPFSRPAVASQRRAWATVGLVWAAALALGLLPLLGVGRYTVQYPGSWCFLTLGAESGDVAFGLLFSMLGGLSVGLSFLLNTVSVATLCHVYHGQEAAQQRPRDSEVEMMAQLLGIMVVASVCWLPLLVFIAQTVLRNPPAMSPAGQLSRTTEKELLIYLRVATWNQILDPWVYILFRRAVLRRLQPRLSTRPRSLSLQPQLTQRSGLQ

[15] = molecular target: Prostaglandin F2-alpha receptor (Homo sapiens, UniProt P43088); experiment: Binding affinity to FP receptor
Prostaglandin F2-alpha receptor, sequence (P43088 whole entry): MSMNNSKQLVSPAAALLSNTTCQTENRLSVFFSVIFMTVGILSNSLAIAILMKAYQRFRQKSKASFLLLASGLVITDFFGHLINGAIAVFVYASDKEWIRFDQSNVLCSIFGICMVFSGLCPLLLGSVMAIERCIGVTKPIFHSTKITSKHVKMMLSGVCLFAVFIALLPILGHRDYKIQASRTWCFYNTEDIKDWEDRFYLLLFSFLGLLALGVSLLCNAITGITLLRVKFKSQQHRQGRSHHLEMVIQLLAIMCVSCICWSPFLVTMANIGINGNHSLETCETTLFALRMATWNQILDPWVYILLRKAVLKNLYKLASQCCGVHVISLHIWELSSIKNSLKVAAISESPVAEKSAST

[16] = molecular target: T5, Prostaglandin D2 receptor (Homo sapiens, UniProt Q13258); experiment: Binding affinity to DP receptor
T5 sequence (Q13258 whole entry): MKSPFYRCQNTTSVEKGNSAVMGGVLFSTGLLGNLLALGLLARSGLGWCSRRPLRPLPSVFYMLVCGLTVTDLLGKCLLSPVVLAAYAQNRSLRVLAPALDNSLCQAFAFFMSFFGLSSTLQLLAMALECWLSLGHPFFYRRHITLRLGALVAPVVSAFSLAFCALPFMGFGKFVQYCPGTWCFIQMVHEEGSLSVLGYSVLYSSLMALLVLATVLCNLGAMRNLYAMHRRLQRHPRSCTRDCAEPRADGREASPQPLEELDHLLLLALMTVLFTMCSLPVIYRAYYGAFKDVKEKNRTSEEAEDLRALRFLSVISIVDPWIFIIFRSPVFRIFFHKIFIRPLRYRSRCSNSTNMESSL

[17] = Stability in rat hepatocytes after 3 hrs; assay type: ADME, cell-based, Hepatocyte; conditions: read-out: Stability
In short: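 Incubation with rat hepatocytes for 3 h; percentage of parent compound recovered intact.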

[18] = molecular target: T2, Prostaglandin E2 receptor EP3 subtype; experiment: Binding affinity to EP3 receptor in presence of HSA
[19] = Metabolism in human hepatocytes; assay type: ADME, cell-based, Hepatocyte; conditions: read-out: Activity

Compound | Ki [1] | Ki [2] | Ki [3] | Ki [4] | Kb [5] | bioavailability [6] | clearance [7] | half-life [8] | Cmax [9] | ED50 [10] | ED50 [11] | Activity [12] | Ki [13] | Ki [14] | Ki [15] | Ki [16] | remaining at 3 h [17] | Ki [18] | metabolised [19]
Cc1ccc(OCc2ccccc2)c(CCCc2ccccc2CCC(=O)NS(=O)(=O)c2cccs2)c1 | 6700 nM (antagonist) | 1600 nM (antagonist) | 56 nM (antagonist) | 1000 nM (antagonist) |  |  |  |  |  |  |  |  |  |  |  |  |  |  | 
COc1ccc(/C=C/Cc2ccccc2/C=C/C(=O)O)cc1 | > 100000 nM | 2500 nM (antagonist) | 68 nM (antagonist) | 6200 nM (antagonist) |  |  |  |  |  |  |  |  |  |  |  |  |  |  | 
O=C(/C=C/c1ccccc1/C=C/Cc1ccccc1)NS(=O)(=O)c1cccs1 | 8500 nM (antagonist) | 8000 nM (antagonist) | 5 nM (antagonist) | 1500 nM (antagonist) |  |  |  |  |  |  |  |  |  |  |  |  |  |  | 
Cc1ccc(OCc2c(Cl)cccc2Cl)c(/C=C/Cc2ccccc2/C=C/C(=O)O)c1 | 6700 nM (antagonist) | 5400 nM (antagonist) | 3 nM (antagonist) | 620 nM (antagonist) | 5.8 nM | 74% | 16 mL/min | 2 h | 25 µM | 5.1 mg/kg | 5.8 mg/kg | 2.5 µM | > 500 nM | > 500 nM | > 500 nM | > 500 nM |  |  | 
Cc1ccc(OCc2ccccc2)c(/C=C/Cc2ccccc2/C=C/C(=O)O)c1 | 19000 nM | 860 nM (antagonist) | 9 nM (antagonist) | 2000 nM (antagonist) | 32 nM | 97% | 10 mL/min | 2 h | 22 µM | 0.9 mg/kg | 20 mg/kg | 1.2 µM | > 500 nM | > 500 nM | > 500 nM | > 500 nM | 8% |  | 
Cc1ccc(OCc2ccccc2)c(/C=C/Cc2ccccc2/C=C/C(=O)NS(=O)(=O)c2cccs2)c1 | 2300 nM (antagonist) | 2100 nM (antagonist) | 10 nM (antagonist) | 960 nM (antagonist) |  |  |  |  |  |  |  |  |  |  |  |  |  |  | 
Cc1ccc(OCc2ccccc2)c(C/C=C/c2ccccc2/C=C/C(=O)NS(=O)(=O)c2cccs2)c1 | 2300 nM (antagonist) | 2100 nM (antagonist) | 10 nM (antagonist) | 960 nM (antagonist) |  |  |  |  |  |  |  |  |  |  |  |  |  |  | 
Cc1ccc(OCc2ccccc2)c(C/C=C/c2ccccc2/C=C/C(=O)O)c1 | 19000 nM | 860 nM (antagonist) | 9 nM (antagonist) | 2000 nM (antagonist) | 32 nM | 97% | 10 mL/min | 2 h | 22 µM | 0.9 mg/kg | 20 mg/kg | 0.24 µM | > 500 nM | > 500 nM | > 500 nM | > 500 nM | 8% |  | 
O=C(O)/C=C/c1ccccc1C/C=C/c1ccccc1 | > 100000 nM | 1400 nM (antagonist) | 100 nM (antagonist) | 4400 nM (antagonist) |  |  |  |  |  |  |  |  |  |  |  |  |  |  | 
O=C(/C=C/c1ccccc1Cc1ccc2cc(OCc3ccccc3)ccc2c1)NS(=O)(=O)c1cccs1 | 3200 nM (antagonist) | 8000 nM (antagonist) | 0.6 nM (antagonist) | 1100 nM (antagonist) |  |  |  |  |  |  |  |  |  |  |  |  |  | 2.4 nM (antagonist) | 
Cc1ccc(OCc2ccccc2)c(CCCc2ccccc2CCC(=O)O)c1 | 23000 nM | 940 nM (antagonist) | 65 nM (antagonist) | 440 nM (antagonist) |  |  |  |  |  |  |  |  |  |  |  |  |  |  | 
COc1ccc(C/C=C/c2ccccc2/C=C/C(=O)NS(=O)(=O)c2cccs2)cc1 | 2600 nM (antagonist) | 6500 nM (antagonist) | 2.4 nM (antagonist) | 1000 nM (antagonist) |  |  |  |  |  |  |  |  |  |  |  |  |  |  | 
COc1ccc(/C=C/Cc2ccccc2/C=C/C(=O)NS(=O)(=O)c2cccs2)cc1 | 2600 nM (antagonist) | 6500 nM (antagonist) | 2.4 nM (antagonist) | 1000 nM (antagonist) |  |  |  |  |  |  |  |  |  |  |  |  |  |  | 
COc1ccc(Br)cc1S(=O)(=O)NC(=O)/C=C/c1ccccc1Cc1ccc2cc(OCc3ccccc3)ccc2c1 | > 100000 nM | > 100000 nM | 0.9 nM (antagonist) | 8000 nM (antagonist) | 0.7 nM |  |  |  |  |  | > 30 mg/kg | 8 µM | > 500 nM | > 500 nM | > 500 nM | > 500 nM |  | 0.7 nM (antagonist) | 
O=C(/C=C/c1ccccc1C/C=C/c1ccccc1)NS(=O)(=O)c1cccs1 | 8500 nM (antagonist) | 8000 nM (antagonist) | 5 nM (antagonist) | 1500 nM (antagonist) |  |  |  |  |  |  |  |  |  |  |  |  |  |  | 
COc1cc(/C=C/Cc2ccccc2/C=C/C(=O)O)ccc1OCc1ccccc1 | > 20000 nM | 750 nM (antagonist) | 8 nM (antagonist) | 610 nM (antagonist) |  |  |  |  |  |  |  |  |  |  |  |  |  |  | 
O=C(O)/C=C/c1ccccc1Cc1ccc2ccccc2c1 | > 100000 nM |  | 47 nM (antagonist) | 13000 nM |  |  |  |  |  |  | 30 mg/kg | 5.4 µM | > 500 nM | > 500 nM | > 500 nM | > 500 nM |  | 400 nM (antagonist) | 
O=C(/C=C/c1ccccc1Cc1ccc2ccccc2c1)NS(=O)(=O)c1cccs1 | 9600 nM (antagonist) | 8600 nM (antagonist) |  | 1300 nM (antagonist) |  | 144% | 12 mL/min | 3 h | 21 µM | 1.2 mg/kg | 6.2 mg/kg | 5 µM | > 500 nM | > 500 nM | > 500 nM | > 500 nM | 43% |  | 45%
COc1cc(C/C=C/c2ccccc2/C=C/C(=O)NS(=O)(=O)c2cccs2)ccc1OCc1ccccc1 | 1500 nM (antagonist) | 8700 nM (antagonist) | 1.6 nM (antagonist) | 840 nM (antagonist) |  |  |  |  |  |  |  |  |  |  |  |  |  |  | 
COc1cc(/C=C/Cc2ccccc2/C=C/C(=O)NS(=O)(=O)c2cccs2)ccc1OCc1ccccc1 | 1500 nM (antagonist) | 8700 nM (antagonist) | 1.6 nM (antagonist) | 840 nM (antagonist) |  |  |  |  |  |  |  |  |  |  |  |  |  |  | 
